# Active and inactive are the calls of the source. The calls are words filed in the database; no cut-off is given here.
# System: Bacillus cereus
# Test: Antibacterial activity against Bacillus cereus clinical isolate after 24 hr by microdilution test
# Type: functional
# Details: not given
# Method in brief: (§1)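 Broth microdilution in LB medium, about 1.0×10^4 cfu per well; compounds from 1 mg/ml stocks in 5% DMSO. Incubated 24 h. MIC is the lowest concentration with no visible growth under a binocular microscope. Run in duplicate, repeated three times.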
row,Structure (SMILES),MIC [µM]
1,O=C1N/C(=N\c2nccs2)S/C1=C\c1cc(Br)ccc1O,9

# System: Bacillus cereus
# Test: Bactericidal activity against Bacillus cereus clinical isolate after 72 hrs by serial subcultivation method
# Type: functional
# Details: not given
row,Structure (SMILES),MBC [µM]
1,O=C1N/C(=N\c2nccs2)S/C1=C\c1cc(Br)ccc1O,34

# System: Penicillium ochrochloron
# Test: Fungicidal activity against Penicillium ochrochloron ATCC 9112 after 72 hrs by serial subcultivation method
# Type: functional
# Details: ATCC 9112, 72 h
row,Structure (SMILES),MFC [µM]
1,O=C1N/C(=N\c2nccs2)S/C1=C\c1cc(Br)ccc1O,34

# System: Trichoderma viride
# Test: Antifungal activity against Trichoderma viride IAM 5061 after 72 hrs by serial dilution technique
# Type: functional
# Details: IAM 5061, 72 h
# Method in brief: (§2)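 Serial dilution in malt broth; compounds from 1 mg/ml stocks in 5% DMSO; 72 h at 28 °C. MIC is the lowest concentration with no visible growth under a binocular microscope. Run in duplicate, repeated three times.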
row,Structure (SMILES),MIC [µM]
1,O=C1N/C(=N\c2nccs2)S/C1=C\c1cc(Br)ccc1O,8.5

# Molecular target: not listed separately
# Test: (§3) Inhibition of soybean lipoxygenase assessed as inhibition of sodium linolate conversion to 13-hydroperoxylinoleic acid after 4 mins by spectrophotometry
# Design: species or system Glycine max
# Details: read-out: IC50
row,Structure (SMILES),IC50 [µM]
1,O=C1N/C(=N\c2nccs2)S/C1=C\c1cccc(O)c1,> 150

# System: Glycine max
# Test: as §3
# Details: not given
row,Structure (SMILES),inhibition
1,O=C1N/C(=N\c2nccs2)S/C1=C\c1cccc(O)c1,35%
2,O=C1N/C(=N\c2nccs2)S/C1=C\c1cc(Br)ccc1O,inactive

# System: Aspergillus flavus
# Test: Fungicidal activity against Aspergillus flavus ATCC 9643 after 72 hrs by serial subcultivation method
# Type: functional
# Details: ATCC 9643, 72 h
row,Structure (SMILES),MFC [µM]
1,O=C1N/C(=N\c2nccs2)S/C1=C\c1cc(Br)ccc1O,68

# System: Escherichia coli
# Test: Bactericidal activity against Escherichia coli ATCC 35210 after 72 hrs by serial subcultivation method
# Type: functional
# Details: ATCC 35210, 72 h
row,Structure (SMILES),MBC [µM]
1,O=C1N/C(=N\c2nccs2)S/C1=C\c1cc(Br)ccc1O,137

# System: Aspergillus niger
# Test: Fungicidal activity against Aspergillus niger ATCC 6275 after 72 hrs by serial subcultivation method
# Type: functional
# Details: ATCC 6275, 72 h
row,Structure (SMILES),MFC [µM]
1,O=C1N/C(=N\c2nccs2)S/C1=C\c1cc(Br)ccc1O,68

# System: Aspergillus fumigatus
# Test: Fungicidal activity against Aspergillus fumigatus after 72 hrs by serial subcultivation method
# Type: functional
# Details: not given
row,Structure (SMILES),MFC [µM]
1,O=C1N/C(=N\c2nccs2)S/C1=C\c1cc(Br)ccc1O,34

# System: Aspergillus flavus
# Test: Antifungal activity against Aspergillus flavus ATCC 9643 after 72 hrs by serial dilution technique
# Type: functional
# Details: ATCC 9643, 72 h
# Method in brief: as §2
row,Structure (SMILES),MIC [µM]
1,O=C1N/C(=N\c2nccs2)S/C1=C\c1cc(Br)ccc1O,34

# System: Trichoderma viride
# Test: Fungicidal activity against Trichoderma viride IAM 5061 after 72 hrs by serial subcultivation method
# Type: functional
# Details: IAM 5061, 72 h
row,Structure (SMILES),MFC [µM]
1,O=C1N/C(=N\c2nccs2)S/C1=C\c1cc(Br)ccc1O,17

# System: Listeria monocytogenes
# Test: Antibacterial activity against Listeria monocytogenes NCTC 7973 after 24 hr by microdilution test
# Type: functional
# Details: NCTC 7973, 24 h
# Method in brief: as §1
row,Structure (SMILES),MIC [µM]
1,O=C1N/C(=N\c2nccs2)S/C1=C\c1cc(Br)ccc1O,17

# System: Talaromyces funiculosus
# Test: Fungicidal activity against Penicillium funiculosum ATCC 36839 after 72 hrs by serial subcultivation method
# Type: functional
# Details: ATCC 36839, 72 h
row,Structure (SMILES),MFC [µM]
1,O=C1N/C(=N\c2nccs2)S/C1=C\c1cc(Br)ccc1O,34

# System: Penicillium ochrochloron
# Test: Antifungal activity against Penicillium ochrochloron ATCC 9112 after 72 hrs by serial dilution technique
# Type: functional
# Details: ATCC 9112, 72 h
# Method in brief: as §2
row,Structure (SMILES),MIC [µM]
1,O=C1N/C(=N\c2nccs2)S/C1=C\c1cc(Br)ccc1O,17

# Molecular target: T1, Prostaglandin G/H synthase 1 (Ovis aries, UniProt P05979)
# T1 sequence (P05979 whole entry): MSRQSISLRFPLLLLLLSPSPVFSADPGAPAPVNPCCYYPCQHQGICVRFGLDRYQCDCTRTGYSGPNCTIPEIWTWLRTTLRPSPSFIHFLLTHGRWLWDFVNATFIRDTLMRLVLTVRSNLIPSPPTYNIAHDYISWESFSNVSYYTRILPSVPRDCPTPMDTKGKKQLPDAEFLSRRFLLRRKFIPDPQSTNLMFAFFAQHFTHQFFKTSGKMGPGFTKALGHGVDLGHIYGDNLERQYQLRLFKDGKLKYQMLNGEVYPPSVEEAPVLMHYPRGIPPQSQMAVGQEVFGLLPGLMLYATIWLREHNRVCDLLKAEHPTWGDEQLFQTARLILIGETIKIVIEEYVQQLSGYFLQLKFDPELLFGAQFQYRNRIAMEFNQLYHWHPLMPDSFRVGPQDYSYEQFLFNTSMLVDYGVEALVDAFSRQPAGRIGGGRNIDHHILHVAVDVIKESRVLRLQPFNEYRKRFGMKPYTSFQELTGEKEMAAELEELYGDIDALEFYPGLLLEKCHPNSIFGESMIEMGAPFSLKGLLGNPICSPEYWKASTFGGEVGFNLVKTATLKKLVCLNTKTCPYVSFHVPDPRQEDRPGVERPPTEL
# Test: (§4) Inhibition of ovine COX1 assessed as inhibition of PGF2a production by enzyme immunoassay
# Details: not given
# Method in brief: (§5)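 Ovine COX-1 from a commercial screening kit, tested with 0.1 µM arachidonic acid, which is below the saturating level. COX-derived PGH2 is reduced by SnCl2 to PGF2a, quantified by enzyme immunoassay with a broad prostaglandin antibody. At least triplicate.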
row,Structure (SMILES),IC50 [µM]
1,O=C1N/C(=N\c2nccs2)S/C1=C\c1cccc(O)c1,16
2,O=C1N/C(=N\c2nccs2)S/C1=C\c1cc(Br)ccc1O,65

# Molecular target: T2, Prostaglandin G/H synthase 1 (Ovis aries) (UniProt P05979)
# T2 sequence (whole entry): T1 sequence (P05979 whole entry)
# Test: as §4
# Design: concentration or dose not given beside the values
# Details: concentration not given here
# Method in brief: as §5
row,Structure (SMILES),inhibition [%]
1,O=C1N/C(=N\c2nccs2)S/C1=C\c1cccc(O)c1,98
2,O=C1N/C(=N\c2nccs2)S/C1=C\c1cc(Br)ccc1O,73

# System: Staphylococcus aureus
# Test: Antibacterial activity against Staphylococcus aureus ATCC 6538 after 24 hr by microdilution test
# Type: functional
# Details: ATCC 6538, 24 h
# Method in brief: as §1
row,Structure (SMILES),MIC [µM]
1,O=C1N/C(=N\c2nccs2)S/C1=C\c1cc(Br)ccc1O,34

# System: Talaromyces funiculosus
# Test: Antifungal activity against Penicillium funiculosum ATCC 36839 after 72 hrs by serial dilution technique
# Type: functional
# Details: ATCC 36839, 72 h
# Method in brief: as §2
row,Structure (SMILES),MIC [µM]
1,O=C1N/C(=N\c2nccs2)S/C1=C\c1cc(Br)ccc1O,17

# System: Listeria monocytogenes
# Test: Bactericidal activity against Listeria monocytogenes NCTC 7973 after 72 hrs by serial subcultivation method
# Type: functional
# Details: NCTC 7973, 72 h
row,Structure (SMILES),MBC [µM]
1,O=C1N/C(=N\c2nccs2)S/C1=C\c1cc(Br)ccc1O,34

# System: Mus musculus
# Test: Acute toxicity in AKR mouse up to 0.5 mmol/kg, ip
# Type: organism-based
# Details: in vivo
row,Structure (SMILES),Activity
1,O=C1N/C(=N\c2nccs2)S/C1=C\c1cccc(O)c1,Non-toxic
2,O=C1N/C(=N\c2nccs2)S/C1=C\c1cc(Br)ccc1O,Non-toxic

# System: Escherichia coli
# Test: Antibacterial activity against Escherichia coli ATCC 35210 after 24 hr by microdilution test
# Type: functional
# Details: ATCC 35210, 24 h
# Method in brief: as §1
row,Structure (SMILES),MIC [µM]
1,O=C1N/C(=N\c2nccs2)S/C1=C\c1cc(Br)ccc1O,68

# System: Aspergillus niger
# Test: Antifungal activity against Aspergillus niger ATCC 6275 after 72 hrs by serial dilution technique
# Type: functional
# Details: ATCC 6275, 72 h
# Method in brief: as §2
row,Structure (SMILES),MIC [µM]
1,O=C1N/C(=N\c2nccs2)S/C1=C\c1cc(Br)ccc1O,34

# System: Aspergillus fumigatus
# Test: Antifungal activity against Aspergillus fumigatus after 72 hrs by serial dilution technique
# Type: functional
# Details: not given
# Method in brief: as §2
row,Structure (SMILES),MIC [µM]
1,O=C1N/C(=N\c2nccs2)S/C1=C\c1cc(Br)ccc1O,17

# System: Micrococcus flavus
# Test: Antibacterial activity against Micrococcus flavus ATCC 10240 after 24 hr by microdilution test
# Type: functional
# Details: ATCC 10240, 24 h
# Method in brief: as §1
row,Structure (SMILES),MIC [µM]
1,O=C1N/C(=N\c2nccs2)S/C1=C\c1cc(Br)ccc1O,34

# System: Staphylococcus aureus
# Test: Bactericidal activity against Staphylococcus aureus ATCC 6538 after 72 hrs by serial subcultivation method
# Type: functional
# Details: ATCC 6538, 72 h
row,Structure (SMILES),MBC [µM]
1,O=C1N/C(=N\c2nccs2)S/C1=C\c1cc(Br)ccc1O,68

# System: Pseudomonas aeruginosa
# Test: Bactericidal activity against Pseudomonas aeruginosa ATCC 27853 after 72 hrs by serial subcultivation method
# Type: functional
# Details: ATCC 27853, 72 h
row,Structure (SMILES),MBC [µM]
1,O=C1N/C(=N\c2nccs2)S/C1=C\c1cc(Br)ccc1O,34

# System: Micrococcus flavus
# Test: Bactericidal activity against Micrococcus flavus ATCC 10240 after 72 hrs by serial subcultivation method
# Type: functional
# Details: ATCC 10240, 72 h
row,Structure (SMILES),MBC [µM]
1,O=C1N/C(=N\c2nccs2)S/C1=C\c1cc(Br)ccc1O,68

# System: Pseudomonas aeruginosa
# Test: Antibacterial activity against Pseudomonas aeruginosa ATCC 27853 after 24 hr by microdilution test
# Type: functional
# Details: ATCC 27853, 24 h
# Method in brief: as §1
row,Structure (SMILES),MIC [µM]
1,O=C1N/C(=N\c2nccs2)S/C1=C\c1cc(Br)ccc1O,17

# System: Mus musculus
# Test: Antiinflammatory activity in AKR mouse assessed as inhibition of carrageenan-induced paw edema at 0.01 mmol/kg, ip measured after 3.5 hrs of carrageenan-challenge
# Type: functional
# Details: not given
# Method in brief: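 AKR mice of both sexes (pregnant females excluded), 6-10 per group, fasted during the experiment. Edema induced by intradermal 0.05 mL of 2% carrageenin into the right hind paw. Compound given at 0.01 mmol/kg ip, suspended in water with Tween-80, at the same time as carrageenin.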
row,Structure (SMILES),inhibition in vivo at 10 µmol/kg [%]
1,O=C1N/C(=N\c2nccs2)S/C1=C\c1cccc(O)c1,33.7
2,O=C1N/C(=N\c2nccs2)S/C1=C\c1cc(Br)ccc1O,54.4

# Source: ChEMBL document CHEMBL2311431, “Synthesis and biological evaluation of some 5-arylidene-2-(1,3-thiazol-2-ylimino)-1,3-thiazolidin-4-ones as dual anti-inflammatory/antimicrobial agents” (Bioorg Med Chem, 2013)
